Test results as given in ChEMBL document CHEMBL1799956, “Convergent synthesis and biological evaluation of 2-amino-4-(3',4',5'-trimethoxyphenyl)-5-aryl thiazoles as microtubule targeting agents” (J Med Chem, 2011).
The source made the active and inactive calls. No cut-off for these calls is given here.

Legend:
A549 [1] = experiment: Antiproliferative activity against human A549 cells assessed as growth inhibition after 72 hrs by MTT assay; format: functional, cell-based; conditions: A549, 72 h
HT-29 = experiment: Antiproliferative activity against human HT-29 cells assessed as growth inhibition after 72 hrs by MTT assay; format: functional, cell-based; conditions: HT-29, 72 h
[2] = Antiproliferative activity against human vinblastine-resistant CEM/VBL100 cells overexpressing P-gp assessed as growth inhibition after 72 hrs by MTT assay; format: functional, cell-based; conditions: CEM/VBL100, 72 h
[3] = Antiproliferative activity against human taxol-resistant A549-T12 cells assessed as growth inhibition after 72 hrs by MTT assay; format: functional, cell-based; conditions: A549, 72 h
Bos taurus = species: Bos taurus; experiment: Displacement of [3H]colchicine from bovine brain tubulin at 5 uM
Procedure, shortened: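 [3H]colchicine binding inhibition with tubulin at 1 μM, [3H]colchicine at 5 μM and test compound at 5 μM.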

Tubulin (Homo sapiens) [4] = molecular target: T1, Tubulin (Homo sapiens) (UniProt P68371+Q9H4B7+P0DPH7+P68366+Q13509+Q71U36+P04350+Q3ZCM7+P07437+P68363+Q9BQE3+Q6PEY2+Q13885+Q9BVA1+Q9BUF5); experiment: Induction of microtubule disassembly with spherical morphology in human HeLa cells at 10 nM after 48 hrs using DAPI-staining by fluorescence microscopy; format: cell-based
Procedure, shortened: (§1)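 HeLa cells were exposed to 10 or 100 nM compound for 24 or 48 h, then fixed. Microtubules were stained with FITC-conjugated anti-β-tubulin antibody and imaged by confocal/fluorescence microscopy at 60× magnification.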

Tubulin (Homo sapiens) [5] = molecular target: T1, Tubulin (Homo sapiens); experiment: Induction of microtubule disassembly in human HeLa cells assessed as complete loss of microtubules at 100 nM after 24 hrs using DAPI-staining by fluorescence microscopy; format: cell-based; procedure, shortened: as §1
Tubulin (Homo sapiens) [6] = molecular target: T1, Tubulin (Homo sapiens); experiment: Induction of microtubule disassembly in human HeLa cells assessed as complete loss of microtubules at 100 nM after 48 hrs using DAPI-staining by fluorescence microscopy; format: cell-based; procedure, shortened: as §1
HeLa [7] = experiment: Induction of morphological changes in human HeLa cells assessed as effect on arrangement and amount of F-actin at 100 nM after 24 hrs using phalloidintetramethylrhodamine B isothiocyanate staining by microscopy; format: functional, cell-based
Procedure, shortened: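 HeLa cells were incubated with compound for 24 h. F-actin was stained with a phalloidin–tetramethylrhodamine B isothiocyanate conjugate and nuclei were counterstained with DAPI. Cells were then examined by fluorescence microscopy.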

Jurkat [8] = experiment: Cell cycle arrest in human Jurkat cells assessed as increase of cell population at G2/M phase after 24 hrs using propidium iodide staining by flow cytometry; format: functional, cell-based
HeLa [9] = experiment: Cell cycle arrest in human HeLa cells assessed as decrease of cell population at S phase at 1 to 100 nM after 48 hrs using propidium iodide staining by flow cytometry; format: functional, cell-based
Jurkat [10] = experiment: Cell cycle arrest in human Jurkat cells assessed as decrease of cell population at S phase at 1 to 100 nM after 48 hrs using propidium iodide staining by flow cytometry; format: functional, cell-based
HeLa [11] = experiment: Induction of cell cycle arrest at G2/M phase in human HeLa cells assessed as increase in cyclin B1 expression at 10 to 100 nM by Western blot analysis; format: functional, cell-based; conditions: TDE = time-dependent effect
Procedure, shortened: (§2)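 Immunoblot of HeLa lysates after 24 or 48 h of compound treatment at the indicated concentrations. Probed for cyclin B1, p-Cdc2 Y15 and Cdc25c. Slower-migrating Cdc25c bands were taken as a change in phosphorylation.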

HeLa [12] = experiment: Induction of cell cycle arrest at G2/M phase in human HeLa cells assessed as decrease in Cdc25C expression at 100 nM after 48 hrs by Western blot analysis; format: functional, cell-based; procedure, shortened: as §2
HeLa [13] = experiment: Induction of apoptosis in human HeLa cells assessed as increase in annexin-V positive cells after 24 hrs by annexin-V-FITC and propidium iodide staining based flow cytometry; format: functional, cell-based
Procedure, shortened: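 Biparametric flow cytometry after annexin-V immunolabelling plus propidium iodide, separating live, early apoptotic, late apoptotic and necrotic cells; HeLa incubated for 24 or 48 h.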

HeLa [14] = experiment: Induction of apoptosis in human HeLa cells assessed as increase in mitochondrial ROS production at 100 nM after 48 hrs using hydroethidine staining by flow cytometry; format: functional, cell-based
HeLa [15] = experiment: Induction of apoptosis in human HeLa cells assessed as decrease in Bax expression at […] after 48 hrs by Western blot analysis; format: functional, cell-based
Procedure, shortened: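 Treated HeLa whole-cell lysates separated by SDS-PAGE and immunoblotted for PARP cleavage, Bcl-2, Bax, pro-caspase-9 and pro-caspase-2.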

HeLa [16] = experiment: Induction of apoptosis in human HeLa cells assessed as DNA condensation at 100 uM after 24 to 48 hrs using Giemsa's staining by microscopic analysis; format: functional, cell-based
Procedure, shortened: (§3)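 HeLa treated 48 h, Giemsa stained and examined by light microscopy at 60× magnification.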

HeLa [17] = experiment: Induction of apoptosis in human HeLa cells assessed as abnormal mitotic figures at 100 uM after 24 to 48 hrs using Giemsa's staining by microscopic analysis; format: functional, cell-based; procedure, shortened: as §3
HeLa [18] = experiment: Induction of apoptosis in human HeLa cells assessed as formation of large cells at 100 uM after 24 to 48 hrs using Giemsa's staining by microscopic analysis; format: functional, cell-based; procedure, shortened: as §3
Jurkat [19] = experiment: Induction of apoptosis in human Jurkat cells assessed as DNA condensation at 100 uM after 24 to 48 hrs using Giemsa's staining by microscopic analysis; format: functional, cell-based
Procedure, shortened: (§4)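 Giemsa staining, then light-microscope examination of cell morphology. HeLa and Jurkat cells were exposed to compound for 24 and 48 h. Magnification 60×.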

Jurkat [20] = experiment: Induction of apoptosis in human Jurkat cells assessed as multinucleation at 10 uM after 24 to 48 hrs using Giemsa's staining by microscopic analysis; format: functional, cell-based; procedure, shortened: as §4
Jurkat [21] = experiment: Induction of apoptosis in human Jurkat cells assessed as formation of large cytoplasmic vacuoles at 100 uM after 24 to 48 hrs using Giemsa's staining by microscopic analysis; format: functional, cell-based; procedure, shortened: as §4
HeLa [22] = experiment: Induction of apoptosis in human HeLa cells assessed as increase in phospho-gammaH2AX expression at […] after 24 hrs by Western blot analysis; format: functional, cell-based
Procedure, shortened: (§5)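 HeLa treated for 24 or 48 h; whole-cell lysates run on SDS-PAGE and blotted for phospho-γH2AX (Ser139).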

HeLa [23] = experiment: Induction of apoptosis in human HeLa cells assessed as increase in phospho-gammaH2AX expression at […] after 48 hrs by Western blot analysis; format: functional, cell-based; procedure, shortened: as §5
HeLa [24] = experiment: Induction of apoptosis in human HeLa cells assessed as reduction in p21 expression at […] after 48 hrs by Western blot analysis; format: functional, cell-based
Procedure, shortened: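 Western blot of HeLa whole-cell lysates, separated by SDS-PAGE and probed with antibodies to p-γH2AX Ser139, p53 and p21waf/cip1. Cells were treated at the indicated concentrations for 24 or 48 h.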

LoVo = experiment: Fold resistance, ratio of IC50 for human doxorubicin-resistant LoVo cells overexpressing P-gp to IC50 for human LoVo cells; format: functional
Procedure, shortened: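 Fold resistance taken as the ratio of IC50 in the resistant line to IC50 in the parental line, each IC50 from dose-response curves of at least three independent experiments.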

A549 [25] = experiment: Fold resistance, ratio of IC50 for human taxol-resistant A549-T12 cells to IC50 for human A549 cells; format: functional
HeLa [26] = experiment: Induction of apoptosis in human HeLa cells assessed activation of caspase 2 at 10 to 100 nM after 48 hrs by Western blot analysis

- IC50 (A549 [1]): 0.09 nM
- IC50 (HT-29): 38.2 nM
- inhibition (Bos taurus): 95%
- Activity (Tubulin (Homo sapiens) [4]): Active
- Activity (Tubulin (Homo sapiens) [5]): Active
- Activity (Tubulin (Homo sapiens) [6]): Active
SMILES: CCOc1ccc(-c2sc(N)nc2-c2cc(OC)c(OC)c(OC)c2)cc1
- IC50 [2]: 0.8 nM
- IC50 [3]: 0.2 nM
- Activity (HeLa [7]): Active
- Activity (Jurkat [8]): Dose-dependent effect
- Activity (HeLa [9]): Active
- Activity (Jurkat [10]): Active
- Activity (HeLa [11]): tde
- Activity (HeLa [12]): Active
- Activity (HeLa [13]): Dose-dependent effect
- Activity (HeLa [14]): Active
- Activity (HeLa [15]): Active
- Activity (HeLa [16]): Active
- Activity (HeLa [17]): Active
- Activity (HeLa [18]): Active
- Activity (Jurkat [19]): Active
- Activity (Jurkat [20]): Active
- Activity (Jurkat [21]): Active
- Activity (HeLa [22]): Active
- Activity (HeLa [23]): Active
- Activity (HeLa [24]): Active
- Ratio IC50 (LoVo): 0.9
- Ratio IC50 (A549 [25]): 2.2
- Activity (HeLa [26]): Active
